An excerpt weighted towards active compounds, which were near 1.8% of everything screened.
M5 antag = blocks acetylcholine activation of human M5 receptor | inhibition, % at 3 µM | P08912 | CHO-hM5 cells, Fluo-8 calcium fluorescence, ACh EC80 | hit rate 0.59% among 360,000;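 active = inhibition above a per-plate cutoff, the mean of that plate's test compounds plus 3 SD, cut at about 27% in these data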;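 also: 0% = acetylcholine EC80 with DMSO and 100% = DMSO without agonist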
Target sequence (P08912 whole entry, looked up): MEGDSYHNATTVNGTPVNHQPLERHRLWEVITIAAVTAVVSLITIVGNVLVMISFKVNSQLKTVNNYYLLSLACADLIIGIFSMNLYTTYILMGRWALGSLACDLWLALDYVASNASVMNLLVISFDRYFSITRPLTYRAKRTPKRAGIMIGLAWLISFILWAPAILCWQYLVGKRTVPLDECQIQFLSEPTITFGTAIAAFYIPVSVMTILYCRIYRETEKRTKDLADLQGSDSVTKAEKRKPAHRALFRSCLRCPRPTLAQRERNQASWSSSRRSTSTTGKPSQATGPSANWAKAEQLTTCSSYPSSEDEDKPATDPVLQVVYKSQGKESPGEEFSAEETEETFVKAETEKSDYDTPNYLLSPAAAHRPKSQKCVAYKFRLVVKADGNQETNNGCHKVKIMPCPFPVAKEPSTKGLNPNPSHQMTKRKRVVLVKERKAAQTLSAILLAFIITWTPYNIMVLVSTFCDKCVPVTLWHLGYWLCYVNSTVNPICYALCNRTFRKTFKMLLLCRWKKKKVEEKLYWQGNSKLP
M4 PAM = potentiates acetylcholine response at human M4 receptor. P08173. CHO-K1 hM4/Gqi5, Fluo-8 calcium fluorescence, ACh EC20; 0% = ACh EC20, 100% = maximal ACh. activation, % at 3 µM. hit rate 0.4% among 360,000. AID 624126;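 active = activation above its plate's cutoff, the mean activation of sample wells plus 3 SD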
CHRM5 agonist = CHRM5 agonism in calcium assay; activation, % at 3 µM; hit rate 0.19% among 360,000; CHO-K1 hM5 cells, Fluo-8 calcium fluorescence; 0% DMSO wells, 100% maximal acetylcholine response; P08912; AID 624037;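 active = activation above the run's mean over test compounds plus 3 SD, cut at about 23% in these data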;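 also: signal is peak over basal fluorescence ratio across the kinetic read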
M5 PAM = positive allosteric modulators of human muscarinic M5 receptor. P08912. CHO-K1 hM5, Fluo-8 calcium, ACh EC20 PAM; 0% = ACh EC20, 100% = ACh EC100. activation, % at 3 µM. hit rate 0.3% among 360,000. AID 624038;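 active = activation above the run cutoff, the mean activation of all test compounds plus 3 SD, cut at about 18% in these data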
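Assay system: CHO-K1 hM5 cells / Incubation: Fluo-8 loading 80 min at 37 °C plus 30 min room temperature / Technique: Fluo-8 calcium dye fluorescence, kinetic read / Repeats: single replicate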
M4 antag = blocks acetylcholine activation of human M4 receptor; P08173; CHO-hM4 cells, ACh EC80, Fluo-8 calcium fluorescence; inhibition, % at 3 µM; hit rate 0.73% among 360,000; AID 624125;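 active = inhibition above its plate's cutoff, the mean inhibition of sample wells plus 3 SD, cut at about 27% in these data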;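 also: 0% = acetylcholine EC80 with DMSO and 100% = DMSO without agonist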
CHRM4 agonist = CHRM4 agonism in calcium assay; hit rate 0.14% among 360,000; activation, % at 3 µM; P08173; CHO-K1 hM4/Gqi5, Fluo-8 calcium fluorescence; vehicle 0%, full acetylcholine response 100%; AID 624127;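 active = activation above the run mean over all test wells plus 3 SD, cut at about 32% in these data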;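 also: peak over basal fluorescence ratio per well then scaled between controls; 0% = DMSO wells and 100% = acetylcholine at EC100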
An asterisk follows results filed as active.

SMILES	M5 antag	M4 PAM	CHRM5 agonist	M5 PAM	M4 antag	CHRM4 agonist
CN(c1ccccc1)c1ccc(/C=C/[N+](=O)[O-])cc1	71*	-15	44*	-8	36*	16
Cc1cccc(C)c1-n1nnnc1C1(C)CCC(=O)N1CC1CCCCC1 (stereo unspecified)	9	11	7	-5	-3	0
CCc1ccc(NC(=O)CS(=O)CC(=O)NCC2OCCc3ccccc32)cc1 (stereo unspecified)	-1	0	-5	3	-5	0
COc1cc(NC(=O)CN(C)S(=O)(=O)c2ccc(C)cc2)cc(OC)c1	-6	18*	-12	5	-8	2
COc1ccc(CN(CCC(c2ccccc2)c2ccco2)C(=O)c2ccco2)cc1 (stereo unspecified)	13	-9	-2	-11	7	4
COc1ccc(CCCNC(=O)C2Cc3c(-c4cccc(NC(C)=O)c4)ccnc3O2)cc1 (stereo unspecified)	-1	-4	9	-4	-3	16
CC(C)C(=O)Nc1nc2cc3c(cc2s1)OCCO3	6	-8	3	-4	0	-1
CCCCCn1c(=O)[nH]c2cc(C(=O)NCCc3ccc(OC)c(OC)c3)ccc2c1=O	-5	1	-1	9	-4	0
COc1ccc(/C=N/NC(=O)NC23CC4CC(CC(C4)C2)C3)c(OC)c1	-8	-3	-1	7	-10	1
COC(=O)c1ccc2nc(-c3ccco3)c(Cc3cccc(F)c3)n2c1	-8	15	4	7	-13	0
COc1ccc(-c2oc3ccc(-c4cc(OC)c(OC)c(OC)c4)cc3c2-c2ccc(OC)nc2)cc1	12	1	0	5	-10	1
CCCCCCCCCn1c2c(c(=N)c3c1CCC3)CCC2	40*	-26	-3	-17	50*	4
CCc1sc(C(=O)Nc2ncccc2O)cc1C	-2	20*	-5	-7	-5	0
CCOc1ccccc1N(CC(=O)Nc1ccccc1C(=O)N1CCCC1)S(C)(=O)=O	1	0	-3	2	0	2
COc1cccc(C2SCC(=O)N2c2ccc(Br)cc2)c1OC (stereo unspecified)	35*	-39	-8	-20	66*	-2
N#Cc1ccccc1OCC(=O)N1CCN(S(=O)(=O)c2ccc(Cl)cc2)CC1	8	1	-1	-2	8	8
COc1ccccc1Cc1c(-c2ccc(C#N)cc2)nc2c(Cl)cc(C(F)(F)F)cn12	8	5	-1	-5	0	2
c1ccc(-c2nn3nnnc3c3ccccc23)cc1	2	-3	0	-2	5	0
Cn1nc(C(=O)NCc2cccnc2)c2ccccc2c1=O	12	7	0	20*	-9	1
Nc1nnn(CC(=O)N/N=C/c2cccc3ccccc23)n1	24	3	9	18*	5	1
Cc1nc(N)ncc1-c1ccc2c(c1)OCO2	0	2	-6	9	-8	0
CC(C)CNC(=O)C1C(=O)Nc2ccccc2C(=O)N1C1CCCCC1 (stereo unspecified)	9	2	1	-2	-18	2
Cc1ccc(C)c2[nH]c(=O)c(CN(Cc3ccc4c(c3)OCO4)Cc3nnnn3Cc3ccco3)cc12	5	-11	3	-8	12	11
COC(=O)C[C@H]1C=C[C@@H](NC(=O)C2CC2)[C@@H](CO)O1	-8	2	1	20*	-2	0
O=C1CSC(=S)N1c1ccc(F)c(Cl)c1	33*	-7	6	-12	4	12
SMILES	M5 antag	M4 PAM	CHRM5 agonist	M5 PAM	M4 antag	CHRM4 agonist
COc1ccccc1N1C(=O)c2ccc(C(=O)Nc3ccccc3O)cc2C1=O	33*	12	7	4	30*	21
COC(=O)CCC(NS(=O)(=O)OCC(Cl)(Cl)Cl)c1ccccc1 (stereo unspecified)	-1	-2	-2	5	-3	1
CCC(C)N(CCNC(=O)CC1Oc2ccccc2NC1=O)C1CCCCC1 (stereo unspecified)	9	-14	-6	-10	45*	0
CCCCc1nc2sc3c(=O)n(N)cnc3c2c2c1CCCC2	-6	-6	-3	6	2	1
C=CCN1C=CC(=CC=C(C#N)C#N)C=C1	20	-15	28*	-23	23	29
CCn1ccc(C(=O)NC2=C(C#N)CCC2)n1	-1	-2	1	21*	-2	-1
S=C(c1ccc(-c2ccc(Cl)cc2Cl)o1)N1CCCC1	-15	2	8	22*	-3	-1
CCCCOc1ccc(C(=O)Nc2cccc(C)n2)cc1	-1	6	0	-4	94*	8
CCOC(=O)c1ccc(NC(=O)c2cccc(S(=O)(=O)N3CCOCC3)c2)cc1	15	-17	5	-24	38*	20
CC1(C)O[C@@H]2[C@H](O1)[C@@H](COS(=O)(=O)O)O[C@H]2n1cc(Br)c(=O)[nH]c1=O	-8	25*	5	9	-2	3
CN1CCC(Oc2ccc(Sc3ccccc3)cc2)CC1	17	-17	-4	-10	34*	12
CCCOc1ccc(C(=O)NNC(=S)NC(=O)c2ccccc2)cc1	26	-24	78*	-21	27*	136*
CCOc1ccc(S(=O)(=O)N(C)CC(=O)NC2CC2)cc1	14	12	-6	-3	-3	0
O=C1C(=O)N(CCCc2ccccc2)c2ccccc21	-9	-5	26*	-2	11	1
COc1ccccc1CCNC(=O)Cn1c(=O)oc2ccccc21	40*	-2	-3	-14	3	4
Cc1ccc(C2CC(=O)c3cnc(NC(=O)c4ccco4)nc3C2)cc1 (stereo unspecified)	0	15*	-1	22*	-14	3
Cc1ccc(-c2noc(CN(C)C(=O)c3ccc(Br)o3)n2)cc1	10	-1	-1	-7	-6	1
CN(C)c1ccc(/C=C/c2ccc3ccccc3[n+]2C)cc1	14	7	-1	-5	0	1
O=C(Nc1ccccc1)N(c1ccccc1)C1C=CS(=O)(=O)C1 (stereo unspecified)	6	-11	-2	-5	45*	-1
O=[N+]([O-])c1cccc(COc2ccc(CN3CCCCC3)cc2)c1	15	-17	-2	-17	56*	5
O=C(CSC1=Nc2ccccc2C2CC=NN12)Nc1ccc2c(c1)OCO2 (stereo unspecified)	9	-7	1	0	10	0
COc1ccc(OC)c(NC(=O)c2sc3ncnc(N4CCN(c5ccccn5)CC4)c3c2C)c1	-1	19*	-2	4	-22	1

From PubChem BioAssay
